Assay [1] in a line: Growth inhibition of Chinese hamster PC43-10 cells expressing reduced folate carrier incubated for 96 hrs by CellTiter-blue cell viability assay. The assay is classed as functional, cell-based. The note with it: Cricetulus griseus, PC43-10, 96 h. (In general: Alamar Blue is a resazurin reagent that responds to reducing activity.)
Assay [2] has as its system R2. Kind of assay: Growth inhibition of Chinese hamster R2 cells deficient in reduced folate carrier and human folate receptor alpha incubated for 96 hrs by CellTiter-blue cell viability assay. The assay is classed as cell-based, Cricetulus griseus. The note with it: R2, 96 h.
Assay [3] in a line: Growth inhibition of Chinese hamster RT16 cells expressing human folate receptor alpha incubated for 96 hrs by CellTiter-blue cell viability assay. The class given is functional, cell-based. The note with it: Cricetulus griseus, RT16, 96 h.
Assay [4] can be described thus: Growth inhibition of Chinese hamster RT16 cells expressing human folate receptor alpha incubated for 96 hrs in presence of folic acid by CellTiter-blue cell viability assay. The assay is classed as functional, cell-based. Conditions: Cricetulus griseus, RT16, 96 h.
The test system of assay [5] is R2. The assay is described as follows: Growth inhibition of Chinese hamster R2 cells expressing human PCFT incubated for 96 hrs by CellTiter-blue cell viability assay. The class given is functional, cell-based, Cricetulus griseus. The note with it: R2, 96 h. In short, it runs like this:
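R2/hPCFT4 CHO cells maintained beforehand in folate-free RPMI 1640 with dialyzed FBS, 25 nM LCV and G418. Assay: ~2500–5000 cells/well in folate-free RPMI 1640 (pH 7.2) with 25 nM LCV, 10% dialyzed FBS, antibiotics and L-glutamine, over a range of drug concentrations.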

Assay [6] concerns KB. Kind of assay: Growth inhibition of human KB cells endogenously expressing RFC/FRalpha/PCFT incubated for 96 hrs by CellTiter-blue cell viability assay. The class given is functional, cell-based.
Assay [7] concerns KB. Kind of assay: Growth inhibition of human KB cells endogenously expressing RFC/FRalpha/PCFT in presence of folic acid incubated for 96 hrs by CellTiter-blue cell viability assay. The assay is classed as functional, cell-based.
Assay [8] has as its system R2. The assay is described as follows: Growth inhibition of Chinese hamster R2 cells expressing empty vector control incubated for 96 hrs by CellTiter-blue cell viability assay. Conditions: Cricetulus griseus, R2, 96 h.
Assay [9] relates to IGROV-1. Kind of assay: Growth inhibition of human IGROV1 cells endogenously expressing RFC/FRalpha/PCFT incubated for 96 hrs by CellTiter-blue cell viability assay. The assay is classed as functional, cell-based. The note with it: IGROV-1, 96 h.
The subject of assay [10] is IGROV-1. The assay is described as follows: Growth inhibition of human IGROV1 cells endogenously expressing RFC/FRalpha/PCFT in presence of folic acid incubated for 96 hrs by CellTiter-blue cell viability assay. Conditions: IGROV-1, 96 h. The class given is functional, cell-based.
For assay [11], the system named is KB. The assay is described as follows: Inhibition of colony formation of human KB cells endogenously expressing RFC/FRalpha/PCFT incubated for 14 days by methylene blue staining based clonogenicty assay. The class given is functional, cell-based. Conditions: 336 h.
The subject of assay [12] is KB. Kind of assay: Growth inhibition of human KB cells endogenously expressing RFC/FRalpha/PCFT in presence of 50 nM leucovorin incubated for 96 hrs by CellTiter-blue cell viability assay. The assay is classed as functional, cell-based. Summed up: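 KB cells in complete folate-free RPMI 1640 with 10% dialyzed FBS and LCV at 50 nM (versus the standard 2 nM), exposed to a range of antifolate concentrations for up to 96 h. Cell density read by CellTiter-blue fluorescence and normalized to drug-free cells. Representative data from experiments run in duplicate.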

The target in assay [13] is Folate receptor alpha (Homo sapiens) (UniProt P15328). The class given is cell-based. The note with it: CHO.
Assay [14] has as its target T1, Trifunctional purine biosynthetic protein adenosine-3 (Homo sapiens, UniProt P22102).
T1 sequence (P22102 whole entry): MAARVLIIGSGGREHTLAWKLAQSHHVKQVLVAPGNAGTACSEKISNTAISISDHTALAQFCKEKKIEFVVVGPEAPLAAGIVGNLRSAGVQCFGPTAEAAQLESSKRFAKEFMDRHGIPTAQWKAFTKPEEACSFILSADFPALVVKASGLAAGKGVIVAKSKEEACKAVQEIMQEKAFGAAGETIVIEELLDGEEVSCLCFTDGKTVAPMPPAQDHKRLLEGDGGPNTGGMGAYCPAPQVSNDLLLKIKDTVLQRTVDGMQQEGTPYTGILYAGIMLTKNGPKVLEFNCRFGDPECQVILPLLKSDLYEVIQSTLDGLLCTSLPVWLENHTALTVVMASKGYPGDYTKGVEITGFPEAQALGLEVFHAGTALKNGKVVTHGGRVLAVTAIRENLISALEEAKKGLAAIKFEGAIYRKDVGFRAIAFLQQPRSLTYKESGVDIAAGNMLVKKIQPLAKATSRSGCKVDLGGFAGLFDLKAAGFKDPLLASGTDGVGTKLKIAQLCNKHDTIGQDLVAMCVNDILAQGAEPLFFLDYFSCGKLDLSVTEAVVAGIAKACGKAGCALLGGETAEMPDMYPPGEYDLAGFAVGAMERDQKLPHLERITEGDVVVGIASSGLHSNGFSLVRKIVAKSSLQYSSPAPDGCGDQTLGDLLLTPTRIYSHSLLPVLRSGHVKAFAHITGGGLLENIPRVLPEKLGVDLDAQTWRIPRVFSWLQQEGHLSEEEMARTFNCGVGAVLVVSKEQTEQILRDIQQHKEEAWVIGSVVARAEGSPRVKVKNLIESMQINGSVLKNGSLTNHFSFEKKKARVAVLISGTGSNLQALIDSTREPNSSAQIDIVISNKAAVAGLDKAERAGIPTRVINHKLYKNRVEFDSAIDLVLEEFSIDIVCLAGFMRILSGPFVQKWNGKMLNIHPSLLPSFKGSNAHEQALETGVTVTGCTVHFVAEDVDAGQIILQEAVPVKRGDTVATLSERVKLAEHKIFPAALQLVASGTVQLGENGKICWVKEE
The assay is described as follows: Inhibition of GARFTase in human IGROV1 cells assessed as reduction in [14C]glycine incorporation into [14C]formyl GAR incubated for 15 hrs in complete folate free RPMI medium in presence of 2 nM leucovorin. The class given is cell-based, IGROV-1.

SMILES strings stand for the structures.

Sequence of Folate receptor alpha (Homo sapiens) (P15328 25-234 limits assumed): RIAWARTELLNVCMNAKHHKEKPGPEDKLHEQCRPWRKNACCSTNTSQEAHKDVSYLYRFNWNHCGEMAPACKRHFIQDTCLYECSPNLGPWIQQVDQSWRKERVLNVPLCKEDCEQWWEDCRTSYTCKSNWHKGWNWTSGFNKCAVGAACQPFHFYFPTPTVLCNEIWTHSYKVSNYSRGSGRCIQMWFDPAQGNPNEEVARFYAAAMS

For the molecule `Nc1nc2[nH]c(CCCCc3sccc3C(=O)N[C@@H](CCC(=O)O)C(=O)O)cc2c(=O)[nH]1`, the IC50 (usually the concentration that inhibits the measured activity by half) was above 1000 nM in assay [1]; above 1000 nM with R2 [2]; above 1000 nM in assay [3]; above 1000 nM in assay [4]; above 1000 nM in the assay on R2 [5]; 171 nM in the assay on KB [6]. The IC50 in the assay with KB [7] and in the assay with R2 [8] was above 1000 nM throughout.

Regarding `Nc1nc2[nH]c(CCC#Cc3ccsc3C(=O)N[C@@H](CCC(=O)O)C(=O)O)cc2c(=O)[nH]1`, the IC50 (in assay [1]; in the assay on R2 [2]; in assay [3]; in [4]; in the assay with R2 [5]; in the assay with KB [6]) was above 1000 nM in each case. For the same molecule, the IC50 in the assay on KB [7] and in the assay with R2 [8] was above 1000 nM throughout.

For the molecule `Nc1nc2[nH]c(CCC#Cc3ccc(C(=O)N[C@@H](CCC(=O)O)C(=O)O)s3)cc2c(=O)[nH]1`, the concentration for half-maximal inhibition (IC50) was above 1000 nM in [1]; above 1000 nM with R2 [2]; 12.1 nM in [3]; above 1000 nM in assay [4]; above 1000 nM with R2 [5]; above 1000 nM in the assay on KB [6]. Also, the half-inhibitory concentration (IC50) in the assay on KB [7], in the assay with IGROV-1 [9], in the assay with IGROV-1 [10] and with R2 [8] was above 1000 nM each time.

For `Nc1nc2[nH]c(CCCc3ccc(C(=O)N[C@@H](CCC(=O)O)C(=O)O)s3)cc2c(=O)[nH]1`, the IC50 is 101 nM in [1]; above 1000 nM in assay [4]; above 1000 nM with KB [7]; above 1000 nM with IGROV-1 [10]; 288 nM in the assay with R2 [8].

As for `Nc1nc2[nH]c(CCC#Cc3sccc3C(=O)N[C@@H](CCC(=O)O)C(=O)O)cc2c(=O)[nH]1`, the IC50 (in assay [1]; in the assay on R2 [2]; in assay [3]; in assay [4]; in the assay with R2 [5]; in the assay with KB [6]) was above 1000 nM each time. For the same molecule, the concentration for half-maximal inhibition (IC50) with KB [7] and in the assay with R2 [8] was above 1000 nM throughout.

As for `Nc1nc2[nH]c(CCC#Cc3cc(C(=O)N[C@@H](CCC(=O)O)C(=O)O)cs3)cc2c(=O)[nH]1`, the half-inhibitory concentration (IC50) in [1] is above 1000 nM; in the assay on R2 [2], above 1000 nM; in assay [3] it was 8.26 nM; in [4], above 1000 nM; in the assay with R2 [5], above 1000 nM; in the assay on KB [6], above 1000 nM. The IC50 in the assay with KB [7], with IGROV-1 [9], in the assay with IGROV-1 [10] and in the assay with R2 [8] was above 1000 nM throughout.

In the case of `Nc1nc2[nH]c(CCC#Cc3csc(C(=O)N[C@@H](CCC(=O)O)C(=O)O)c3)cc2c(=O)[nH]1`, the IC50 in assay [1] was above 1000 nM; with R2 [2] it was above 1000 nM; in assay [3] it was 13.5 nM; in [4] it was above 1000 nM; in the assay on R2 [5], above 1000 nM; in the assay on KB [6] it was above 1000 nM. The IC50 in the assay with KB [7], in the assay with IGROV-1 [9], with IGROV-1 [10] and with R2 [8] was above 1000 nM in each case.

For `Nc1nc2[nH]c(CCCCc3ccsc3C(=O)N[C@@H](CCC(=O)O)C(=O)O)cc2c(=O)[nH]1`, the IC50 in [1] is above 1000 nM; in the assay on R2 [2], above 1000 nM; in assay [3], above 1000 nM; in [4] it was above 1000 nM; with R2 [5], above 1000 nM; with KB [6] it was 267 nM. The IC50 with KB [7] and in the assay on R2 [8] was above 1000 nM in each case.

In the case of `Nc1nc2[nH]c(CCCCc3ccc(C(=O)N[C@@H](CCC(=O)O)C(=O)O)s3)cc2c(=O)[nH]1`, the IC50 in the assay on KB [11] was 0.2 nM; with KB [12] it was 2.2 nM; in assay [14], 3.46 nM; in assay [1], above 1000 nM; with R2 [2], above 1000 nM; in [4], above 1000 nM. Moreover, the IC50 in the assay with KB [7], in the assay on IGROV-1 [10] and in the assay on R2 [8] was above 1000 nM in each case. Moreover, in [13], the relative binding affinity (RBA) is above 1.

In the case of `Nc1nc2[nH]c(CCC#Cc3cscc3C(=O)N[C@@H](CCC(=O)O)C(=O)O)cc2c(=O)[nH]1`, the IC50 (in assay [1]; in the assay on R2 [2]; in [3]; in assay [4]; in the assay with R2 [5]; in the assay on KB [6]) was above 1000 nM throughout. Also, the IC50 in the assay with KB [7] and in the assay on R2 [8] was above 1000 nM in each case.

Regarding `Nc1nc2[nH]c(CCCCc3cscc3C(=O)N[C@@H](CCC(=O)O)C(=O)O)cc2c(=O)[nH]1`, the IC50 in assay [1] was above 1000 nM; in the assay on R2 [2], above 1000 nM; in assay [3], 147 nM; in [4], above 1000 nM; with R2 [5] it was above 1000 nM; in the assay with KB [6], 35.3 nM. Also, the concentration for half-maximal inhibition (IC50) was above 1000 nM with KB [7], 103 nM in the assay on IGROV-1 [9], above 1000 nM in the assay with IGROV-1 [10] and above 1000 nM with R2 [8].

The values above are taken from ChEMBL document CHEMBL2157949 (J Med Chem, 2012).
